Series [1] in a line: Cytotoxicity against african green monkey BSC1 cells after 24 hrs by celltiter glo assay. Format: cell-based. The conditions noted are these: chlorocebus aethiops, bsc-1, 24 h. The procedure, abridged:
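BSC-1 African green monkey kidney epithelial cells exposed to compounds; viability read by CellTiter-Glo luminescence.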
Background: Cellular ATP, detected with luciferase, serves as a proxy for viable cell number.

In series [2] the test system is Plasmodium falciparum. Kind of series: Antiplasmodial activity against Plasmodium falciparum schizont infected in human erythrocytes assessed as inhibition of ring-stage parasite growth at 1 to 50 uM after 24 by propidium iodide staining-based FACS analysis. Format: functional, organism-based. Background: A flow cytometer gives signals particle by particle.
Series [3] has as its system Plasmodium falciparum. The experiment in a line: Antiplasmodial activity against Plasmodium falciparum schizont infected in human erythrocytes assessed as effect on schizont morphology at 1 to 50 uM after 24 by propidium iodide staining-based FACS analysis. Format: functional, organism-based.
Series [4] concerns Plasmodium falciparum. Kind of series: Antiplasmodial activity against Plasmodium falciparum schizont infected in human erythrocytes assessed as effect on parasite ring-to-schizont morphology at 1 to 50 uM after 24 by propidium iodide staining-based FACS analysis. The class given is functional, organism-based.
The subject of series [5] is Plasmodium falciparum. Kind of series: Antiplasmodial activity against Plasmodium falciparum infected in human erythrocytes assessed as effect on parasite morphology by Giemsa staining. Format: functional, organism-based. The method, boiled down: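 Giemsa-stained thin blood films were read from schizonts exposed at 36 h post invasion to 10 µM inhibitor, to assess rupture and morphology.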

The target of series [6] is T1, Probable cathepsin C (Plasmodium falciparum 3D7) (UniProt Q8IIJ9).
T1 sequence (whole entry): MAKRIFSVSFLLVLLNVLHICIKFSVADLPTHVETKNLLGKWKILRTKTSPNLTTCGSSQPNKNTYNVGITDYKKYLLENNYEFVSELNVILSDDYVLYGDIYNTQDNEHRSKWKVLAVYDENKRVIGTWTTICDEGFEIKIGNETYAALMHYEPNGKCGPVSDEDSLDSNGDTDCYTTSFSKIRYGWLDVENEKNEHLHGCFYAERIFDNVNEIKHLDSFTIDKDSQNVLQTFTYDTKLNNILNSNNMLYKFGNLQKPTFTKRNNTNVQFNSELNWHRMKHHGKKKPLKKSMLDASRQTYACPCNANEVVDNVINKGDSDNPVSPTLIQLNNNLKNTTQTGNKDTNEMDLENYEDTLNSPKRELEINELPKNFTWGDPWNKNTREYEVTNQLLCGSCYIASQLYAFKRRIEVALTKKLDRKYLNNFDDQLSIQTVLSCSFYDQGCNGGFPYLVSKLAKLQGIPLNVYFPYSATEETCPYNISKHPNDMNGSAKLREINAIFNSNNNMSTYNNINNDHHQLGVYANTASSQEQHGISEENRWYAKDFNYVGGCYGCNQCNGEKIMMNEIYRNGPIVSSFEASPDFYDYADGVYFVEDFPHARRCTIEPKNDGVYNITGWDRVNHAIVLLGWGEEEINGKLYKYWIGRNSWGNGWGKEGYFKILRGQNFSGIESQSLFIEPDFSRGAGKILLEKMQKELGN
Kind of series: Inhibition of Plasmodium falciparum 3D7 cathepsin C by fluorescence spectrophotometry.

The target of series [7] is T2, Falcipain-3 (Plasmodium falciparum 3D7) (UniProt Q8IIL0).
T2 sequence (whole entry): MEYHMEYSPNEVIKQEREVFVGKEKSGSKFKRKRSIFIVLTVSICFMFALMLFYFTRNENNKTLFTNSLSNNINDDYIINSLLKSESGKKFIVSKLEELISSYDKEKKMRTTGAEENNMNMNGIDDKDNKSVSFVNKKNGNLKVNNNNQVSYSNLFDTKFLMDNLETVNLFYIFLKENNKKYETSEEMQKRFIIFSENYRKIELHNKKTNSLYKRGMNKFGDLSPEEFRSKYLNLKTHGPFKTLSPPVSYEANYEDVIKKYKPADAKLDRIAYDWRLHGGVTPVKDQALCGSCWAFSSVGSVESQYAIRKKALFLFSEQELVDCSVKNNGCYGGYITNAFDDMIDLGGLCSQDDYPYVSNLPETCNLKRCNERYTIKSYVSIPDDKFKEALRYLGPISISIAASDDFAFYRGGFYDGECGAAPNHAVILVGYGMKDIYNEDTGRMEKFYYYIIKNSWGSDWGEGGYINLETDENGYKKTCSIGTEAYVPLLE
Kind of series: Inhibition of Plasmodium falciparum 3D7 falcipain-3 by fluorescence spectrophotometry.

Series [8] concerns Plasmodium falciparum. The experiment in a line: Inhibition of Plasmodium falciparum 3D7 falcipain-2 by fluorescence spectrophotometry.
Series [9] addresses T3, Cysteine proteinase falcipain-1 (Plasmodium falciparum 3D7) (UniProt Q8I6V0).
T3 sequence (whole entry): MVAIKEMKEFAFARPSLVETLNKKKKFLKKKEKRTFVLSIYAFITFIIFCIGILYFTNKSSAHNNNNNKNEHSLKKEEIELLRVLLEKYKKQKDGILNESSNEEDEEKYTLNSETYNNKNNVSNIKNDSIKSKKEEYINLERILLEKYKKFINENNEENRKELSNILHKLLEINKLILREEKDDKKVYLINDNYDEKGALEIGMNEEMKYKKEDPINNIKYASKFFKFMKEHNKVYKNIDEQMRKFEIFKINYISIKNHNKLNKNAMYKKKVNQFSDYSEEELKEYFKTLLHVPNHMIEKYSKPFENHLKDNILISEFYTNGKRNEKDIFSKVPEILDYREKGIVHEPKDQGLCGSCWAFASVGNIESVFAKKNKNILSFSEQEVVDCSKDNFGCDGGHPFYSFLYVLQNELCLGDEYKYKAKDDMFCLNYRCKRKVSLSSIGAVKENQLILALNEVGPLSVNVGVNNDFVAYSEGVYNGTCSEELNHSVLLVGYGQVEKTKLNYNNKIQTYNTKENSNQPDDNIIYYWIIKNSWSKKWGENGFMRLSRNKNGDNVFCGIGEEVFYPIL
Kind of series: Inhibition of Plasmodium falciparum 3D7 falcipain-1 by fluorescence spectrophotometry.

Active and inactive are the calls of the source. No cut-off for these calls is given here.

As for `CCC[C@H](N)C(=O)N[C@H](/C=C/S(=O)(=O)c1ccccc1)CCc1ccccc1`, the Activity result in series [1] is on record as “Non-toxic”. The inhibition result (with Plasmodium falciparum [2]; in [6]; in [7]; in the series with Plasmodium falciparum [8]; in series [9]) was “Active” in each case. In addition, the outcome in the series with Plasmodium falciparum [3], in the series on Plasmodium falciparum [4] and with Plasmodium falciparum [5] was inactive.
For the molecule `C[C@H](N)C(=O)N[C@H](/C=C/S(=O)(=O)c1ccccc1)CCc1ccccc1`, in [1], the Activity entry is “Non-toxic”. Further, the inhibition entry (with Plasmodium falciparum [2]; in series [6]; in series [7]; in the series on Plasmodium falciparum [8]; in series [9]) was “Active” in each case. Moreover, the outcome in the series on Plasmodium falciparum [3], in the series with Plasmodium falciparum [4] and with Plasmodium falciparum [5] was inactive.

The record behind these values is ChEMBL document CHEMBL1240337, “Identification of proteases that regulate erythrocyte rupture by the malaria parasite Plasmodium falciparum” (Nat Chem Biol, 2008).
